Measurements taken from ChEMBL document CHEMBL1137418, “Neurosteroid analogues. 11. Alternative ring system scaffolds: gamma-aminobutyric acid receptor modulation and anesthetic actions of benz[f]indenes” (J Med Chem, 2006).
pIC50: −log10 of the molar value. Activity calls are given as the source filed them. The calls are words filed in the database; no cut-off is given here.

Legend:
[1] = target: T1, GABA-A receptor; alpha-1/beta-2/gamma-2 (Rattus norvegicus) (UniProt P18508+P62813+P63138); test: Activity at rat GABA-Aalpha1 receptor plus beta-2-gamma-2L expressed in Xenopus laevis oocyte assessed as ratio of GABA-mediated current in presence to absence of compound at 0.1 uM; type: functional
[2] = target: T1, GABA-A receptor; alpha-1/beta-2/gamma-2 (Rattus norvegicus); test: Activity at rat GABA-Aalpha1 receptor plus beta-2-gamma-2L expressed in Xenopus laevis oocyte assessed as ratio of current evoked by compound alone in absence of GABA to current evoked by 2 uM GABA at 10 uM
[3] = target: GABA-A receptor; anion channel; test: Displacement of [35S]TBPS from GABA-A receptor in rat brain membrane; type: cell membranes
Method in brief: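 Rat brain membranes were used to measure noncompetitive displacement of [35S]-TBPS from the picrotoxin site of GABAA receptors. Hill slopes were also derived. Results come from duplicate experiments run in triplicate, with error as SEM.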

[4] = target: T1, GABA-A receptor; alpha-1/beta-2/gamma-2 (Rattus norvegicus); test: Activity at rat GABA-Aalpha1 receptor plus beta-2-gamma-2L expressed in Xenopus laevis oocyte assessed as ratio of GABA-mediated current in presence to absence of compound at 10 uM; type: functional
[5] = target: T1, GABA-A receptor; alpha-1/beta-2/gamma-2 (Rattus norvegicus); test: Activity at rat GABA-Aalpha1 receptor plus beta2gamma2L expressed in Xenopus laevis oocyte assessed as ratio of GABA-mediated current in presence to absence of compound at 1 uM; type: functional
Xenopus laevis [6] = organism: Xenopus laevis; test: Loss of swimming reflex in Xenopus laevis tadpole; type: functional
Method in brief: (§1)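 Xenopus tadpoles were scored for loss of righting response and, separately, loss of swimming response. N = 10 animals were tested at each of five or more concentrations, and error is given as SEM.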

Xenopus laevis [7] = organism: Xenopus laevis; test: Loss of righting reflex in Xenopus laevis tadpole; type: functional; method in brief: as §1
Xenopus laevis [8] = organism: Xenopus laevis; test: Loss of swimming reflex in Xenopus laevis tadpole at 10 uM; type: functional, organism-based
Xenopus laevis [9] = organism: Xenopus laevis; test: Loss of righting reflex in Xenopus laevis tadpole at 10 uM; type: functional, organism-based

SMILES | Ratio [1] | Ratio [2] | pIC50 [3] | Ratio [4] | Ratio [5] | ED50 (Xenopus laevis [6]) | ED50 (Xenopus laevis [7]) | Activity (Xenopus laevis [8]) | Activity (Xenopus laevis [9])
C[C@]12CC[C@@H](O)C[C@H]1CC[C@@H]1[C@@H]2CC[C@]2(C)[C@@H](C#N)CC[C@@H]12 | 2.02 | 0.09 | 7.14 | 20.6 | 10.4 | 0.36 µM | 0.08 µM |  | 
CC(=O)[C@H]1CC[C@H]2[C@@H]3CC[C@@H](CCO)C[C@H]3CC[C@]12C | 0.91 | 0.14 | 5.93 | 3.63 | 0.96 | 3.15 µM | 1.09 µM |  | 
C[C@]12CC[C@@H]3C[C@H](CCO)CC[C@H]3[C@@H]1CCC2=O | 0.99 | 0.03 | 5.38 | 1.05 | 1.03 |  | 16.4 µM | inactive | 
C[C@]12CC[C@@H]3C[C@@H](CCO)CC[C@H]3[C@@H]1CC[C@@H]2C#N | 1.45 | 0.01 | 6.89 | 7.42 | 3.65 | 1.73 µM | 0.14 µM |  | 
C[C@]12CC[C@@H]3C[C@@H](CCO)CC[C@H]3[C@@H]1CCC2=O | 0.95 | -0.16 | 5.27 | 2.11 | 1.22 |  | 8.1 µM | inactive | 
C[C@]12CC[C@@H]3C[C@H](CCO)CC[C@H]3[C@@H]1CC[C@@H]2C#N | 1.29 | 0.54 | 6.24 | 12.2 | 2.33 | 5.5 µM | 0.79 µM |  | 
CC(=O)[C@H]1CC[C@H]2[C@@H]3CC[C@H](CCO)C[C@H]3CC[C@]12C | 1.27 | 0.13 | 6.89 | 9.35 | 3.79 | 2.84 µM | 1.04 µM |  | 
C[C@]12CC[C@@H](O)C[C@@H]1CC[C@@H]1[C@@H]2CC[C@]2(C)[C@@H](C#N)CC[C@@H]12 | 1.44 | 0.66 | 7.30 | 8.28 | 5.65 | 0.71 µM | 0.07 µM |  | 
CC(=O)[C@H]1CC[C@H]2CC3C[C@H](CCO)CC[C@@H]3C[C@@]21C (single isomer, unassigned) |  |  |  |  |  |  | >10 µM | inactive | 
CC(=O)[C@H]1CC[C@H]2CC3C[C@@H](CCO)CC[C@@H]3C[C@@]21C (single isomer, unassigned) |  |  | 5.69 |  |  | 17.3 µM | 6.63 µM |  | 
C[C@]12C[C@H]3CC[C@H](CCO)CC3C[C@@H]1CCC2=O (single isomer, unassigned; 1a) [listing 1 of 2 here] |  |  | 5.30 |  |  |  | 4.01 µM |  | 
C[C@]12C[C@H]3CC[C@H](CCO)CC3C[C@@H]1CCC2=O (single isomer, unassigned; 1a) [listing 2 of 2 here] | 1 | -0.02 |  | 2.42 | 1 |  |  | inactive | 
C[C@]12C[C@H]3CC[C@@H](CCO)CC3C[C@@H]1CCC2=O (single isomer, unassigned; 1b) [listing 1 of 2 here] |  |  | 5.41 |  |  |  |  |  | 
C[C@]12C[C@H]3CC[C@@H](CCO)CC3C[C@@H]1CCC2=O (single isomer, unassigned; 1b) [listing 2 of 2 here] | 0.9 | -0.02 |  | 3.54 | 1.08 |  |  | inactive | inactive
C[C@]12C[C@H]3CC[C@@H](CCO)CC3C[C@@H]1CCC2=O (single isomer, unassigned; 1c) [listing 1 of 2 here] |  |  | < 4.52 |  |  |  |  |  | 
C[C@]12C[C@H]3CC[C@@H](CCO)CC3C[C@@H]1CCC2=O (single isomer, unassigned; 1c) [listing 2 of 2 here] | 0.93 | -0.01 |  | 1.02 | 0.9 |  |  | inactive | inactive
C[C@]12C[C@H]3CC[C@H](CCO)CC3C[C@@H]1CCC2=O (single isomer, unassigned; 1d) [listing 1 of 2 here] |  |  | < 5.00 |  |  |  | 10 µM |  | 
C[C@]12C[C@H]3CC[C@H](CCO)CC3C[C@@H]1CCC2=O (single isomer, unassigned; 1d) [listing 2 of 2 here] | 1.02 | -0.05 |  | 1.21 | 1.04 |  |  | inactive | 
C[C@]12C[C@H]3CC[C@H](CCO)CC3C[C@@H]1CC[C@@H]2C#N (single isomer, unassigned; 2a) [listing 1 of 2 here] |  |  | 5.91 |  |  | 17.3 µM | 4.78 µM |  | 
C[C@]12C[C@H]3CC[C@H](CCO)CC3C[C@@H]1CC[C@@H]2C#N (single isomer, unassigned; 2a) [listing 2 of 2 here] | 1.02 | 0 |  | 3.9 | 1.29 |  |  |  | 
C[C@]12C[C@H]3CC[C@@H](CCO)CC3C[C@@H]1CC[C@@H]2C#N (single isomer, unassigned; 2b) [listing 1 of 2 here] |  |  | 6.28 |  |  | 5.48 µM | 2.88 µM |  | 
C[C@]12C[C@H]3CC[C@@H](CCO)CC3C[C@@H]1CC[C@@H]2C#N (single isomer, unassigned; 2b) [listing 2 of 2 here] | 1.02 | 0.01 |  | 7.21 | 2.11 |  |  |  | 
C[C@]12C[C@H]3CC[C@@H](CCO)CC3C[C@@H]1CC[C@@H]2C#N (single isomer, unassigned; 2c) [listing 1 of 2 here] |  |  | 5.70 |  |  |  | 3 µM |  | 
C[C@]12C[C@H]3CC[C@@H](CCO)CC3C[C@@H]1CC[C@@H]2C#N (single isomer, unassigned; 2c) [listing 2 of 2 here] | 1.01 | -0.01 |  | 3.23 | 1.14 |  |  | inactive | 
C[C@]12C[C@H]3CC[C@H](CCO)CC3C[C@@H]1CC[C@@H]2C#N (single isomer, unassigned; 2d) [listing 1 of 2 here] |  |  | 5.72 |  |  | 17.3 µM | 5.12 µM |  | 
C[C@]12C[C@H]3CC[C@H](CCO)CC3C[C@@H]1CC[C@@H]2C#N (single isomer, unassigned; 2d) [listing 2 of 2 here] | 0.98 | 0.01 |  | 2.17 | 1.03 |  |  |  | 
C[C@]12CC[C@@H](O)C[C@@H]1CC[C@@H]1[C@@H]2CC[C@]2(C)C(=O)CC[C@@H]12 [ANDROSTERONE] | 0.97 | 0.02 | 6.39 | 5.44 | 1.41 |  | 3.38 µM | inactive | 
CC(=O)[C@H]1CC[C@H]2[C@@H]3CC[C@H]4C[C@H](O)CC[C@]4(C)[C@H]3CC[C@]12C [BREXANOLONE] | 1.26 | 0.37 |  | 9.65 | 3.89 | 5.5 µM | 0.42 µM |  | 
CC(=O)[C@H]1CC[C@H]2[C@@H]3CC[C@@H]4C[C@H](O)CC[C@]4(C)[C@H]3CC[C@]12C [ELTANOLONE] | 1.2 | 0.06 |  | 9.77 | 2.82 | 0.3 µM | 0.06 µM |  | 
C[C@]12CC[C@@H](O)C[C@H]1CC[C@@H]1[C@@H]2CC[C@]2(C)C(=O)CC[C@@H]12 [ETIOCHOLANOLONE] | 0.89 | 0 | 5.38 | 1.39 | 0.87 |  | >10 µM | inactive | 
